One assay has as its system MDA-MB-468. Briefly: Cytotoxicity against human MDA-MB-468 cells after 48 hrs by CellTiterGlo luminescent assay. Particulars: MDA-MB-468, 48 h. The assay is classed as functional, cell-based. Put shortly: (§1)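 Cells (5000-15 000 per well) were plated and left to adhere for 24 h in standard growth medium under ATCC-recommended conditions. The medium was then replaced and the compound added across varying doses, with DMSO in the final medium. Viability was read by ATP-dependent CellTiter-Glo luminescence, and IC50 values were derived from the dose series.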
Background: In ATP-based viability assays light output follows the ATP content of the culture.

A further assay relates to MCF7. Briefly: Cytotoxicity against human MCF7 cells after 48 hrs by CellTiterGlo luminescent assay. It counts as functional, cell-based. Particulars: MCF7, 48 h. Put shortly:
as §1

The test system of another assay is T47D. Briefly: Cytotoxicity against human T47D cells after 48 hrs by CellTiterGlo luminescent assay. The assay is classed as functional, cell-based. In outline:
as §1

A further assay relates to SK-MEL-28. Kind of assay: Cytotoxicity against human SK-MEL-28 cells after 48 hrs by CellTiterGlo luminescent assay. The assay is classed as functional, cell-based. Conditions: SK-MEL-28, 48 h. In outline:
as §1

Assay [1] can be described thus: Cytotoxicity against rat IEC-6 cells after 48 hrs by CellTiterGlo luminescent assay. The assay is classed as cell-based. Conditions: IEC-6, 48 h. In outline: as §1
A further assay relates to UACC-62. Briefly: Cytotoxicity against human UACC62 cells after 48 hrs by CellTiterGlo luminescent assay. It counts as functional, cell-based. Conditions: UACC-62, 48 h. In outline: as §1
Another assay concerns HUVEC. Briefly: Cytotoxicity against human HUVEC cells after 48 hrs by CellTiterGlo luminescent assay. The assay is classed as cell-based. In outline: as §1
The next assay deals with HepG2. Briefly: Cytotoxicity against human HepG2 cells after 48 hrs by CellTiterGlo luminescent assay. Conditions: HepG2, 48 h. It counts as functional, cell-based. In outline:
as §1

The next assay has as its system HCT-116. Kind of assay: Cytotoxicity against human HCT116 cells after 48 hrs by CellTiterGlo luminescent assay. It counts as functional, cell-based. Conditions: HCT-116, 48 h. Put shortly:
as §1

A further assay concerns SK-MEL-2. Briefly: Cytotoxicity against human SK-MEL-2 cells after 48 hrs by CellTiterGlo luminescent assay. It counts as functional, cell-based. Conditions: SK-MEL-2, 48 h. Put shortly:
as §1

The next assay concerns SK-MEL-5. Kind of assay: Cytotoxicity against human SK-MEL-5 cells after 48 hrs by CellTiterGlo luminescent assay. It counts as functional, cell-based. Conditions: SK-MEL-5, 48 h. In outline:
as §1

Another assay has as its system SW48. Briefly: Cytotoxicity against human SW48 cells after 48 hrs by CellTiterGlo luminescent assay. Conditions: SW48, 48 h. The assay is classed as functional, cell-based. In outline: as §1
The next assay deals with OVCAR-3. Kind of assay: Cytotoxicity against human OVCAR3 cells after 48 hrs by CellTiterGlo luminescent assay. The assay is classed as functional, cell-based. Particulars: OVCAR-3, 48 h. Put shortly: as §1
The next assay relates to MDA-MB-231. Kind of assay: Cytotoxicity against human MDA-MB-231 cells after 48 hrs by CellTiterGlo luminescent assay. Conditions: MDA-MB-231, 48 h. It counts as functional, cell-based. In outline:
as §1

In a further assay the test system is A-427. Briefly: Cytotoxicity against human A427 cells after 48 hrs by CellTiterGlo luminescent assay. Particulars: A-427, 48 h. It counts as functional, cell-based. In outline: as §1
In another assay the test system is RKO. Kind of assay: Cytotoxicity against human RKO cells after 48 hrs by CellTiterGlo luminescent assay. It counts as functional, cell-based. In outline: as §1
For a further assay, the system named is Huh-7. Kind of assay: Cytotoxicity against human HuH7 cells after 48 hrs by CellTiterGlo luminescent assay. The assay is classed as functional, cell-based. Conditions: Huh-7, 48 h. Put shortly: as §1
Assay [2] is described as follows: Cytotoxicity against human NHF177 cells after 48 hrs by CellTiterGlo luminescent assay. It counts as cell-based. Conditions: NHF177, 48 h. Put shortly: as §1
The test system of a further assay is MDA-MB-453. Kind of assay: Cytotoxicity against human MDA-MB-453 cells after 48 hrs by CellTiterGlo luminescent assay. It counts as functional, cell-based. Particulars: MDA-MB-453, 48 h. Put shortly: as §1
The nature of assay [3]: Cytotoxicity against human Hep3B cells after 48 hrs by CellTiterGlo luminescent assay. It counts as functional, cell-based, Hep 3B2. In outline: as §1
A further assay has as its system A549. Kind of assay: Cytotoxicity against human A549 cells after 48 hrs by CellTiterGlo luminescent assay. The assay is classed as functional, cell-based. Conditions: A549, 48 h. In outline: as §1
The nature of assay [4]: Cytotoxicity against human Hs 578T cells after 48 hrs by CellTiterGlo luminescent assay. It counts as functional, cell-based. In outline: as §1
A further assay relates to COLO 205. Kind of assay: Cytotoxicity against human COLO205 cells after 48 hrs by CellTiterGlo luminescent assay. It counts as functional, cell-based. Conditions: COLO 205, 48 h. In outline: as §1

Data on 2 molecules can be found in ChEMBL document CHEMBL1687883, “Dinoxin B, a withanolide from Datura inoxia leaves with specific cytotoxic activities” (J Nat Prod, 2011).

The term IC50 denotes the concentration that gives 50% inhibition. Low values mean greater potency, high ones weaker potency. As for `CC1=C(CO)C(=O)O[C@@H]([C@@H](CO)[C@H]2CC[C@H]3[C@@H]4CC=C5CC=CC(=O)[C@]5(C)[C@H]4C[C@@H](O)[C@]23C)C1`, the IC50 in the assay with MDA-MB-468 turned out to be 750 nM; in the assay with MCF7, 870 nM; with T47D, 990 nM.

`CC1=C(CO[C@@H]2O[C@H](CO)[C@@H](O)[C@H](O)[C@H]2O)C(=O)O[C@@H]([C@@H](CO)[C@H]2CC[C@H]3[C@@H]4CC=C5CC=CC(=O)[C@]5(C)[C@H]4C[C@@H](O)[C@]23C)C1` [DINOXIN B]: the IC50 came out at 2300 nM with SK-MEL-28; 3300 nM in assay [1]; 500 nM with UACC-62; 740 nM in the assay with HUVEC; 1500 nM in the assay with HepG2; 1000 nM with HCT-116. Further, the IC50 in the assay on SK-MEL-2 is 360 nM; with SK-MEL-5, 1400 nM; with SW48 it was 580 nM; with OVCAR-3, 3200 nM; with MDA-MB-231 it was 1000 nM; in the assay on MDA-MB-468, 580 nM. The half-inhibitory concentration (IC50) came out at 870 nM in the assay with A-427; 360 nM with RKO; 1500 nM with Huh-7; 610 nM in the assay with MCF7; 1230 nM in assay [2]; 3000 nM in the assay with MDA-MB-453. Moreover, the half-maximal inhibitory concentration (IC50) in assay [3] stood at 670 nM; in the assay with A549 it was 3400 nM; in [4], 440 nM; in the assay with COLO 205, 2200 nM; in the assay with T47D it was 220 nM.
